Test results from ChEMBL document CHEMBL3120154, “2-[N-Alkyl(R-phenyl)-aminomethyl]-3-phenyl-7-trifluoromethylquinoxalines as anticancer agents inhibitors of folate enzymes” (Eur J Med Chem, 2014).

How the values were obtained:
Type in all cases: functional
[1] = tested on: SW-620; assay: Cytotoxicity against human SW620 cells at 10^-5 M after 48 hrs by SRB assay; settings: SW-620, 48 h, read-out: GI
[2] = tested on: T47D; assay: Cytotoxicity against human T47D cells at 10^-6 M after 48 hrs by SRB assay; settings: read-out: GI
[3] = Cytotoxicity against human OVCAR4 cells at 10^-5 M after 48 hrs by SRB assay; settings: OVCAR-4, 48 h, read-out: GI
Outline: (§1)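 Second-stage screen in the 60-cell-line human tumor panel at NCI, over a 5-log range (100, 10, 1, 0.1, 0.01 micromolar). Cells were exposed to drug for 48 h and growth was estimated with a sulforhodamine B protein stain. The value is percent growth inhibition at each concentration.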

[4] = tested on: TK-10; assay: Cytotoxicity against human TK10 cells at 10^-5 M after 48 hrs by SRB assay; settings: TK-10, 48 h, read-out: GI
[5] = tested on: RPMI-8226; assay: Cytotoxicity against human RPMI8226 cells at 10^-5 M after 48 hrs by SRB assay; settings: RPMI-8226, 48 h, read-out: GI; outline: as §1
[6] = tested on: SNB-75; assay: Cytotoxicity against human SNB75 cells at 10^-6 M after 48 hrs by SRB assay; settings: SNB-75, 48 h, read-out: GI
[7] = tested on: NCI/ADR-RES; assay: Cytotoxicity against human NCI/ADR-RES cells at 10^-6 M after 48 hrs by SRB assay; settings: read-out: GI
Outline: (§2)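 Run in the NCI 60-cell-line screen after a three-line prescreen. Cells got a 48 h drug exposure; viability/growth was estimated with the sulforhodamine B protein assay. Growth inhibition (I%) was recorded at 100, 10, 1, 0.1 and 0.01 micromolar. Percent growth is relative to untreated control cells, and negative values indicate cell kill.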

[8] = tested on: HL-60(TB); assay: Cytotoxicity against human HL-60(TB) cells at 10^-5 M after 48 hrs by SRB assay; settings: HL-60, 48 h, read-out: GI
Outline: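 NCI 60-human-tumour-cell-line screen run over a 5-log dose range (100, 10, 1, 0.1 and 0.01 µM). Cells were exposed to drug for 48 h. Growth was estimated by sulforhodamine B protein staining. Values are percent growth inhibition at each concentration, relative to untreated control cells.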

[9] = tested on: MDA-MB-435; assay: Cytotoxicity against human MDA-MB-435 cells at 10^-6 M after 48 hrs by SRB assay; settings: MDA-MB-435, 48 h, read-out: GI; outline: as §2
[10] = Cytotoxicity against human EKVX cells at 10^-6 M after 48 hrs by SRB assay; settings: read-out: GI
Outline: (§3)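 Run by NCI on its 60-line human tumor cell panel, after a three-cell-line prescreen. Cells were exposed to drug for 48 h over a 5-log range: 100, 10, 1, 0.1 and 0.01 micromolar. Growth was estimated by sulforhodamine B (SRB) protein staining. Percent growth inhibition (I%) was recorded at each concentration relative to untreated control cells.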

[11] = tested on: NCI-H460; assay: Cytotoxicity against human NCI-H460 cells at 10^-5 M after 48 hrs by SRB assay; settings: NCI-H460, 48 h, read-out: GI; outline: as §2
[12] = tested on: KM12; assay: Cytotoxicity against human KM12 cells at 10^-6 M after 48 hrs by SRB assay; settings: KM12, 48 h, read-out: GI; outline: as §2
[13] = tested on: NCI-H226; assay: Cytotoxicity against human NCI-H226 cells at 10^-5 M after 48 hrs by SRB assay; settings: NCI-H226, 48 h, read-out: GI; outline: as §2
[14] = tested on: SN12C; assay: Cytotoxicity against human SN12C cells at 10^-6 M after 48 hrs by SRB assay; settings: read-out: GI
[15] = tested on: 786-0; assay: Cytotoxicity against human 786-0 cells at 10^-6 M after 48 hrs by SRB assay; settings: 786-0, 48 h, read-out: GI; outline: as §3
[16] = Cytotoxicity against human UACC257 cells at 10^-5 M after 48 hrs by SRB assay; settings: UACC-257, 48 h, read-out: GI
[17] = Cytotoxicity against human UACC257 cells at 10^-6 M after 48 hrs by SRB assay; settings: UACC-257, 48 h, read-out: GI
[18] = tested on: MDA-MB-231; assay: Cytotoxicity against human MDA-MB-231 cells at 10^-5 M after 48 hrs by SRB assay; settings: MDA-MB-231, 48 h, read-out: GI; outline: as §2
[19] = tested on: SNB-19; assay: Cytotoxicity against human SNB19 cells at 10^-5 M after 48 hrs by SRB assay; settings: SNB-19, 48 h, read-out: GI
[20] = tested on: SW-620; assay: Cytotoxicity against human SW620 cells at 10^-6 M after 48 hrs by SRB assay; settings: SW-620, 48 h, read-out: GI
[21] = tested on: NCI-H23; assay: Cytotoxicity against human NCI-H23 cells at 10^-6 M after 48 hrs by SRB assay; settings: NCI-H23, 48 h, read-out: GI; outline: as §2
[22] = tested on: A498; assay: Cytotoxicity against human A498 cells at 10^-5 M after 48 hrs by SRB assay; settings: A498, 48 h, read-out: GI; outline: as §3
[23] = tested on: A549; assay: Cytotoxicity against human A549 cells at 10^-6 M after 48 hrs by SRB assay; settings: A549, 48 h, read-out: GI; outline: as §3
[24] = tested on: A549; assay: Cytotoxicity against human A549 cells at 10^-5 M after 48 hrs by SRB assay; settings: A549, 48 h, read-out: GI; outline: as §3
[25] = Cytotoxicity against human Hs578T cells at 10^-5 M after 48 hrs by SRB assay; settings: Hs-578T, read-out: GI; outline: as §3
[26] = tested on: U-251; assay: Cytotoxicity against human U251 cells at 10^-5 M after 48 hrs by SRB assay; settings: U-251, 48 h, read-out: GI
[27] = tested on: KM12; assay: Cytotoxicity against human KM12 cells at 10^-5 M after 48 hrs by SRB assay; settings: KM12, 48 h, read-out: GI; outline: as §2
[28] = tested on: SK-MEL-5; assay: Cytotoxicity against human SK-MEL-5 cells at 10^-6 M after 48 hrs by SRB assay; settings: SK-MEL-5, 48 h, read-out: GI; outline: as §1
[29] = tested on: MDA-MB-231; assay: Cytotoxicity against human MDA-MB-231 cells at 10^-6 M after 48 hrs by SRB assay; settings: MDA-MB-231, 48 h, read-out: GI; outline: as §2
[30] = tested on: SK-OV-3; assay: Cytotoxicity against human SKOV3 cells at 10^-5 M after 48 hrs by SRB assay; settings: SK-OV-3, 48 h, read-out: GI; outline: as §1
[31] = tested on: LOX IMVI; assay: Cytotoxicity against human LOXIMVI cells at 10^-5 M after 48 hrs by SRB assay; settings: read-out: GI; outline: as §2
[32] = tested on: NCI-H23; assay: Cytotoxicity against human NCI-H23 cells at 10^-5 M after 48 hrs by SRB assay; settings: NCI-H23, 48 h, read-out: GI; outline: as §2
[33] = tested on: SNB-19; assay: Cytotoxicity against human SNB19 cells at 10^-6 M after 48 hrs by SRB assay; settings: SNB-19, 48 h, read-out: GI
[34] = tested on: NCI/ADR-RES; assay: Cytotoxicity against human NCI/ADR-RES cells at 10^-5 M after 48 hrs by SRB assay; settings: read-out: GI; outline: as §2
[35] = tested on: MCF7; assay: Cytotoxicity against human MCF7 cells at 10^-6 M after 48 hrs by SRB assay; settings: MCF7, 48 h, read-out: GI; outline: as §2
[36] = tested on: HCT-116; assay: Cytotoxicity against human HCT116 cells at 10^-6 M after 48 hrs by SRB assay; settings: HCT-116, 48 h, read-out: GI; outline: as §3
[37] = tested on: PC-3; assay: Cytotoxicity against human PC3 cells at 10^-5 M after 48 hrs by SRB assay; settings: PC-3, 48 h, read-out: GI; outline: as §1

Compound: C#CCN(Cc1nc2cc(C(F)(F)F)ccc2nc1-c1ccccc1)c1ccc(C)cc1
- inhibition of growth at 10 µM [1]: 82%
- inhibition of growth at 1 µM [2]: 90%
- inhibition of growth at 10 µM [3]: 63%
- inhibition of growth at 10 µM [4]: 54%
- inhibition of growth at 10 µM [5]: < 40%
- inhibition of growth at 1 µM [6]: < 40%
- inhibition of growth at 1 µM [7]: 109%
- inhibition of growth at 10 µM [8]: 85%
- inhibition of growth at 1 µM [9]: 104%
- inhibition of growth at 1 µM [10]: < 40%
- inhibition of growth at 10 µM [11]: 75%
- inhibition of growth at 1 µM [12]: < 40%
- inhibition of growth at 10 µM [13]: 91%
- inhibition of growth at 1 µM [14]: < 40%
- inhibition of growth at 1 µM [15]: < 40%
- inhibition of growth at 10 µM [16]: < 40%
- inhibition of growth at 1 µM [17]: < 40%
- inhibition of growth at 10 µM [18]: 64%
- inhibition of growth at 10 µM [19]: 92%
- inhibition of growth at 1 µM [20]: < 40%
- inhibition of growth at 1 µM [21]: < 40%
- inhibition of growth at 10 µM [22]: 116%
- inhibition of growth at 1 µM [23]: 45%
- inhibition of growth at 10 µM [24]: 55%
- inhibition of growth at 10 µM [25]: 88%
- inhibition of growth at 10 µM [26]: 85%
- inhibition of growth at 10 µM [27]: 137%
- inhibition of growth at 1 µM [28]: < 40%
- inhibition of growth at 1 µM [29]: < 40%
- inhibition of growth at 10 µM [30]: 112%
- inhibition of growth at 10 µM [31]: 54%
- inhibition of growth at 10 µM [32]: 92%
- inhibition of growth at 1 µM [33]: 54%
- inhibition of growth at 10 µM [34]: 113%
- inhibition of growth at 1 µM [35]: 64%
- inhibition of growth at 1 µM [36]: 66%
- inhibition of growth at 10 µM [37]: < 40%

Compound: CCN(Cc1nc2cc(C(F)(F)F)ccc2nc1-c1ccccc1)c1ccc(OC)c(OC)c1
- inhibition of growth at 10 µM [1]: 18%
- inhibition of growth at 1 µM [2]: < 40%
- inhibition of growth at 10 µM [3]: < 40%
- inhibition of growth at 10 µM [4]: < 40%
- inhibition of growth at 10 µM [5]: 97%
- inhibition of growth at 1 µM [6]: < 40%
- inhibition of growth at 1 µM [7]: < 40%
- inhibition of growth at 10 µM [8]: 83%
- inhibition of growth at 1 µM [9]: < 40%
- inhibition of growth at 1 µM [10]: < 40%
- inhibition of growth at 10 µM [11]: 25%
- inhibition of growth at 1 µM [12]: < 40%
- inhibition of growth at 10 µM [13]: 32%
- inhibition of growth at 1 µM [14]: < 40%
- inhibition of growth at 1 µM [15]: < 40%
- inhibition of growth at 10 µM [16]: 146%
- inhibition of growth at 1 µM [17]: 104%
- inhibition of growth at 10 µM [18]: 36%
- inhibition of growth at 10 µM [19]: < 40%
- inhibition of growth at 1 µM [20]: < 40%
- inhibition of growth at 1 µM [21]: 14%
- inhibition of growth at 10 µM [22]: 63%
- inhibition of growth at 1 µM [23]: 56%
- inhibition of growth at 10 µM [24]: 79%
- inhibition of growth at 10 µM [25]: 43%
- inhibition of growth at 10 µM [26]: 62%
- inhibition of growth at 10 µM [27]: < 40%
- inhibition of growth at 1 µM [28]: < 40%
- inhibition of growth at 1 µM [29]: < 40%
- inhibition of growth at 10 µM [30]: < 40%
- inhibition of growth at 10 µM [31]: 23%
- inhibition of growth at 10 µM [32]: 34%
- inhibition of growth at 1 µM [33]: < 40%
- inhibition of growth at 10 µM [34]: 21%
- inhibition of growth at 1 µM [35]: < 40%
- inhibition of growth at 1 µM [36]: 12%
- inhibition of growth at 10 µM [37]: 56%
